High-throughput results as filed in PubChem.
A3A deaminase – human APOBEC3A DNA deaminase inhibition; recombinant A3A, FAM/TAMRA ssDNA deamination fluorescence; inhibition, % at 20 µM; 0.41% of 330,000 active;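 active = at least 40% inhibition at 20 µM here, with at most 30% in a related deaminase screen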;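 also: plate controls were A3A with DMSO for no effect and wells lacking A3A enzyme for full effect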
CXCR6 block – blocks human CXCR6 beta-arrestin recruitment | O00574 | CHO-K1 PathHunter CXCR6 beta-arrestin, luminescence | inhibition, % at 20 µM | 0.36% of 360,000 active | AID 602244; in the data active = inhibition above about 34%, passing the limit was not always enough;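 also: antagonist mode with CXCL16 agonist at 10 nM final; 0% = 10 nM CXCL16 with DMSO and 100% = unstimulated wells without agonist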
Target sequence (O00574 whole entry, looked up): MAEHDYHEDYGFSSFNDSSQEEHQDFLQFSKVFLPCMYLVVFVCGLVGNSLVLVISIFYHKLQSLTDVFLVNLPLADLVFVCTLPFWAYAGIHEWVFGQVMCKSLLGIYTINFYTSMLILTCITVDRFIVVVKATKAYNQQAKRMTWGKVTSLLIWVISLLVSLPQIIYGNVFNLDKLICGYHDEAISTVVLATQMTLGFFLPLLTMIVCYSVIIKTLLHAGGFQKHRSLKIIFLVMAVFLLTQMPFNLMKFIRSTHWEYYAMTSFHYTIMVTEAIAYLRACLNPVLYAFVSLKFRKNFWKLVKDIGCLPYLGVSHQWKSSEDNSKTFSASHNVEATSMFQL
CCR6 antag – antagonists of human CCR6 receptor; CHO-K1 CCR6 PathHunter beta-arrestin, luminescence, CCL20-stimulated; 0.49% of 340,000 active; AID 493098; P51684; inhibition, % at 20 µM;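 active = compounds whose inhibition of the agonist-driven luminescence signal at 20 µM reaches about 50%, limit read from the data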;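 also: cells stimulated with CCL20 at 14 nM final; plate controls were DMSO with CCL20 for no effect and DMSO without agonist for full effect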
A3G deaminase – blocks human APOBEC3G single-stranded DNA deamination; recombinant A3G, ssDNA deamination FAM/TAMRA fluorescence; inhibition, % at 20 µM; 0.28% of 330,000 active; AID 493012;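 active = inhibition of at least 40% at 20 µM, with no more than 30% in the related APOBEC3A deaminase screen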;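 also: plate controls were DMSO wells with A3G for no effect and wells lacking A3G enzyme for full effect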
Target sequence (Q9HC16 whole entry, looked up): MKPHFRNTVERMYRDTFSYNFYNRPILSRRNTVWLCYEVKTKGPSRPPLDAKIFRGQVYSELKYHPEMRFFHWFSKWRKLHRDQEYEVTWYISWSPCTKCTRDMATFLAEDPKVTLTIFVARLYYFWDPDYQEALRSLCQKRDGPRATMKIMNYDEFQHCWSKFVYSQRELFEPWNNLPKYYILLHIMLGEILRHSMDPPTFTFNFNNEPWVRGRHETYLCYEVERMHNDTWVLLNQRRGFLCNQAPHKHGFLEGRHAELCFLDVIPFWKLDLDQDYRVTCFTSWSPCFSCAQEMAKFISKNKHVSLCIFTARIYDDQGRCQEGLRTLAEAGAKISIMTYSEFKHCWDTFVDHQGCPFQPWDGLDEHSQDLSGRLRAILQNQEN
APJ antagonist – blocks the human apelin receptor APJ; P35414; inhibition, % at 20 µM; 0.32% of 330,000 active; CHO-K1 APJ beta-arrestin complementation, luminescence;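 active = inhibition above about 40% at 20 µM, limit read from the data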;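 also: cells challenged with 10 nM apelin-13 agonist together with compound; plate controls were apelin-13 plus DMSO wells for no effect and DMSO wells lacking apelin-13 for full effect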
APJ agonist – agonists of human APJ apelin receptor; AID 2520; activation, % at 20 µM; CHO-K1 APJ PathHunter beta-arrestin, luminescence; 0% DMSO wells, 100% apelin; 0.11% of 330,000 active;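 active = activation more than six SD over the plate average, tested at 20 µM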;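 also: 0% = DMSO alone and 100% = apelin-13 at 10 nM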
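assay system = CHO-K1 APJ beta-arrestin complementation cell line | input = cell density 1000 per well | dosing = compound 20 µM once, DMSO 1% | timing = compound 90 min 25 °C, reagent 1 h | measured by = luminescence from split beta-galactosidase complementation, Galacton Star/Emerald II substrate | read-out basis = APJ agonist activity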
APOBEC3G confirm – APOBEC3G (human) deaminase inhibition, confirmed; shares compounds with A3G deaminase; 72% of 890 active; inhibition, % at 20 µM; recombinant A3G ssDNA deaminase, UDG/FAM-TAMRA fluorescence;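 active = inhibition reaching a set limit in any replicate at 20 µM, the limit being 80% of the first screen's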
UDG ctr A3G – inhibits E. coli UDG, flagging false APOBEC3G inhibitors; shares compounds with A3G deaminase; inhibition, % at 20 µM; UDG counterscreen, FAM/TAMRA oligo fluorescence; 710 tested, under 10 active;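 active = compounds giving 40% or more inhibition at 20 µM in any one of the three replicates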;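 also: plate controls were DMSO wells with UDG and oligo for no effect and DMSO wells lacking both for full effect; inhibitors lower the FAM signal released by uracil excision and alkaline cleavage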
The depositor's hits bear a star; nt = no result given. Shown are actives, neighbours in structure and some others; about 1.4% of the full set was active somewhere.

SMILES | A3A deaminase | CXCR6 block | CCR6 antag | A3G deaminase | APJ antagonist | APJ agonist | APOBEC3G confirm | UDG ctr A3G
CCN(CC(=O)Nc1cc(Cl)ccc1C)C(=O)CCS(=O)(=O)c1ccc(Cl)cc1 | -3.8 | -3.5 | 2.0 | -4.0 | -3.2 | -0.6 | nt | nt
COc1ccccc1NC(=O)C1CC(C)OC1=O (stereo unspecified) | -0.3 | 8.8 | -11.5 | -0.8 | 3.6 | -0.1 | nt | nt
Cc1ccc(S(=O)(=O)NNC(=O)C(=O)NNS(=O)(=O)c2ccc(C)cc2)cc1 | -0.1 | -2.8 | -4.4 | -3.0 | -3.3 | -3.6 | nt | nt
Cc1cc(C)c(C#N)c(=N)o1 | -1.9 | 6.2 | 1.9 | 57.7* | -4.4 | -2.4 | 90.2* | -2.0
O=C1CSc2ccc(C(=O)Nc3cccc(S(=O)(=O)Nc4ccc(Br)cc4)c3)cc2N1 | -3.8 | -0.9 | 1.8 | 48.8* | -8.9 | -1.1 | 4.8 | 0.9
COCCn1nnnc1C(c1cccs1)N1CCN(c2nc3ccccc3s2)CC1 (stereo unspecified) | 2.8 | 2.3 | 6.4 | 56.5* | 10.2 | 2.7 | 0.2 | nt
Cc1ccc(NNS(=O)(=O)c2ccc(C)cc2)cc1 | -1.9 | 2.3 | 11.7 | 68.7* | -12.3 | 7.9 | 65.3* | -2.8
OCCNc1ncnc2c1ncn2[C@H]1CN(Cc2ccc(Cl)cc2)C[C@@H](CO)O1 | nt | -1.0 | nt | nt | nt | nt | nt | nt
COc1ccc(S(=O)(=O)Cc2ccc(C(=O)N3CCc4ccccc4C3)o2)cc1 | 3.0 | 0.7 | 9.0 | -4.2 | -0.1 | -2.1 | nt | nt
COc1ccc(NC(=S)Nc2cccc([N+](=O)[O-])c2)cc1 | 0.3 | 5.7 | 9.8 | -3.5 | 25.0 | -4.2 | nt | nt
O=c1[nH][nH]c2c1[C@H](CCc1cccc(Cl)c1)O[C@H](CCc1ccccc1)C2 | nt | -7.9 | nt | nt | nt | nt | nt | nt
Oc1ccc(/C=N/n2c(COc3ccccc3)n[nH]c2=S)cc1O | -8.4 | 0.8 | 23.2 | 43.0* | 14.3 | -2.3 | 77.3* | -2.2
Cc1nn(-c2ccccc2)c(C)c1/C=N/n1c(-c2ccncc2)n[nH]c1=S | -4.0 | -5.2 | 6.1 | 41.7* | 6.6 | -2.7 | 76.6* | 0.9
COC(=O)CCC(=O)NC(=S)Nc1ccccc1F | -10.1 | -5.2 | 3.8 | -6.9 | 30.4 | -2.5 | nt | nt
CCCCCCCCN1C(=O)[C@H](CC(=O)NCc2cccs2)C[C@@]2(C(=O)OC)CCCCC=C12 | nt | 13.8 | nt | nt | nt | nt | nt | nt
COc1cc(/C=N/n2cc(-c3ccccc3)[nH]c2=S)cc(OC)c1O | -14.4 | -8.7 | 6.4 | 45.7* | -2.0 | -1.6 | 85.0* | 0.9
CCn1c(N)c(C(=O)NCC2CCCO2)sc1=S (stereo unspecified) | -13.0 | -9.1 | 11.5 | 40.0* | 5.1 | -4.3 | 67.3* | 1.4
CC(C)Cn1c(-c2ccccc2F)n[nH]c1=S | -4.6 | -4.7 | -0.1 | 41.1* | 9.2 | -5.2 | 82.0* | 0.3
Cc1nnn(-c2nonc2N)c1C(=O)N/N=C/c1ccccc1O | 24.3 | -1.1 | -5.6 | 44.3* | 1.4 | 4.0 | 40.1* | 3.2
COc1ccc2cc(C(=O)Nc3ccc(S(N)(=O)=O)cc3)sc(=O)c2c1OC | -3.9 | -7.4 | 6.8 | -7.8 | 0.8 | -2.9 | nt | nt
O=C(Nc1cc(S(=O)(=O)Nc2ccc(Cl)cc2)ccc1O)c1ccc(S(=O)(=O)N2CCCCCC2)cc1 | -0.3 | 2.6 | 9.0 | 53.3* | -13.8 | -1.6 | 44.4* | 11.3
Cc1occc1C(=O)NCc1ccc(C(=O)O)o1 | 9.8 | -7.3 | -15.0 | 0.9 | -14.0 | 2.7 | nt | nt
C#CCNC(=O)C1=C[C@H](C2CCCCC2)[C@@H](CCCO)[C@H](OCC)O1 | -5.2 | 24.8 | 17.0 | -11.6 | -0.1 | -2.3 | nt | nt
CCN(CC(=O)Nc1c(F)cccc1F)C(=O)c1ccc(=O)n(C)n1 | nt | -17.4 | 1.0 | nt | nt | nt | nt | nt
OC(c1ccccc1)(c1ccccc1)c1nccn1-c1ccccc1 | nt | 2.7 | 10.4 | nt | nt | nt | nt | nt
SMILES | A3A deaminase | CXCR6 block | CCR6 antag | A3G deaminase | APJ antagonist | APJ agonist | APOBEC3G confirm | UDG ctr A3G
N#C/C(=C\c1ccco1)C(=O)NCc1ccccc1 | -1.6 | 2.0 | -6.5 | -3.7 | -4.3 | -3.2 | nt | nt
NC(=O)CCN1CCN(C(=O)c2ccc3nc(Cc4cccc(Cl)c4)oc3c2)CC1 | -0.6 | 0.4 | 4.2 | -2.3 | -0.2 | -5.0 | nt | nt
S=c1[nH]nc(-c2ccccc2)n1/N=C/c1ccc(Cl)cc1 | nt | -3.1 | 19.4 | nt | nt | nt | nt | nt
S=c1[nH]nc(-c2ccco2)n1/N=C/c1ccccc1Cl | -5.0 | 1.0 | -24.3 | 44.7* | 7.0 | -2.4 | 37.3* | 3.2
CCCCN(C(=O)CSc1nnnn1C)C1CCS(=O)(=O)C1 (stereo unspecified) | -2.6 | -15.9 | 4.3 | -3.4 | 2.6 | -4.6 | nt | nt
Cc1ccc(-c2cc(C(=O)Nc3cccnc3)c3ccccc3n2)o1 | 25.0 | 9.2 | 7.8 | 49.6* | 35.3 | -9.0 | 36.3* | -4.8
C#CCOCCOCCOCCNc1nc(N2CCN(C(=O)CCCCCCCCCCNC(=O)Cn3cc(CCCCCN)nn3)CC2)nc(N2CCN(C(=O)CCCCCCCCCCNC(=O)[C@H]([C@@H](C)CC)n3cc(CCCCN=C(N)N)nn3)CC2)n1 | 0.3 | 39.8 | -27.2 | 1.5 | 22.2 | 17.0 | nt | nt
Cc1ccc(/C=N/n2c(-c3ccco3)n[nH]c2=S)s1 | -6.0 | 0.2 | -18.0 | 40.7* | -6.9 | -3.4 | 74.8* | 0.8
COc1ccc(CNC(=O)c2cc3ccccc3o2)cc1OC | -2.6 | 4.9 | 15.8 | 70.9* | -12.1 | -3.0 | -2.9 | 0.8
COc1cccc(CC(=O)OCC(=O)NC(=O)c2ccc(OC(F)F)cc2)c1 | 1.5 | 3.6 | 4.3 | 1.3 | -3.3 | 5.8 | nt | nt
Cc1nnn(-c2nonc2N)c1C(=O)N/N=C/c1cccc2ccccc12 | -1.4 | -6.1 | -3.1 | -5.9 | 18.7 | -2.5 | nt | nt
COc1cccc(C(=O)NC2CCCN(C3Cc4ccccc4C3)C2)c1OC (stereo unspecified) | 0.0 | -2.4 | -3.4 | -0.9 | 13.3 | -1.7 | nt | nt
CC1(C)Cc2c(C#N)c(SCC(=O)O)nc(N3CCOCC3)c2CO1 | -3.4 | -8.2 | -4.4 | 61.0* | -2.2 | 3.3 | -8.8 | -7.2
COc1ccccc1Cc1c(-c2ccccc2)nc2ccc(Cl)cn12 | nt | -0.1 | nt | nt | nt | nt | nt | nt
Cc1ccc(Nc2ncnc(N)n2)cc1C | -1.9 | 0.8 | 8.8 | -1.4 | -3.0 | -0.1 | nt | nt
O=S(=O)(c1ccc(Nc2ccc3c(c2)OCO3)nc1)N1CCOCC1 | 0.6 | 11.0 | 16.0 | 43.7* | -5.1 | 1.6 | 0.3 | nt
Cc1cccc(N2CCN(C(=S)c3ccc([N+](=O)[O-])cc3)CC2)c1 | 0.6 | -2.2 | 5.6 | 55.5* | 1.2 | -3.4 | 43.6* | 0.3
Cc1ccc(C2=Nc3ccccc3SC(c3cccc([N+](=O)[O-])c3)C2)cc1 (stereo unspecified) | -1.0 | 6.9 | 8.4 | -6.5 | 4.6 | -0.8 | nt | nt
CCOC(=O)CSc1n[nH]c(=S)s1 | -1.6 | -1.8 | 4.6 | 86.9* | -18.3 | 2.1 | 72.0* | -0.5
